According to ChEMBL document CHEMBL1146898, “Synthesis and immunostimulatory activity of 8-substituted amino 9-benzyladenines as potent Toll-like receptor 7 agonists” (Bioorg Med Chem Lett, 2006):
Calls of active or inactive are those of the source. The calls are words filed in the database; no cut-off is given here.

Experiments:
PBMC [1] = assay: Induction of IFNalpha production in human PBMC; type: functional, cell-based
Procedure, shortened: (§1)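 Ficoll-Hypaque-isolated human PBMC were held in RPMI 1640 with 10% FBS, L-glutamine and pen/strep, 10⁶ cells/well. They were treated for 24 h with a compound dilution series going down to 10 nM. Supernatant IFN-α was read by Luminex bead assay. Data are a composite of three donors. EC₅₀ came from non-linear regression curve fit.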

PBMC [2] = assay: Induction of IFNalpha production in human PBMC at 1 uM; type: functional
Procedure, shortened: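 Donor PBMC from blood bank isolated over Ficoll-Hypaque and kept in RPMI 1640 with 10% FBS, L-glutamine and penicillin/streptomycin. 10⁶ cells/well were stimulated with compound at single final concentration for 24 h (37 °C, 5% CO₂). Supernatant IFN-α was measured by Luminex multicytokine bead kit. Values are a composite across several healthy donors.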

PBMC [3] = assay: Maximal IFNalpha production in human PBMC at 10 uM; type: functional; procedure, shortened: as §1
Macrophage [4] = assay: Induction of TNFalpha production in macrophages of TLR7 knockout mouse; type: functional, cell-based
Macrophage [5] = assay: Induction of IL12 production in macrophages of TLR7 knockout mouse; type: functional, cell-based
Macrophage [6] = assay: Induction of IL6 production in macrophages of TLR7 knockout mouse; type: functional, cell-based

Row | Compound | EC50 (PBMC [1]) [µM] | Activity (PBMC [2]) [pg/mL] | Activity (PBMC [3]) [pg/mL] | Activity (Macrophage [4]) | Activity (Macrophage [5]) | Activity (Macrophage [6])
1 | COCCOc1nc(N)c2[nH]c(=O)n(Cc3ccccc3)c2n1 | 0.14 | 418 | 220 | – | – | –
2 | COCCOc1nc(N)c2nc(NN)n(Cc3ccccc3)c2n1 | – | 0.21 | – | – | – | –
3 | COCCOc1nc(N)c2nc(NCCN3CCOCC3)n(Cc3ccccc3)c2n1 | 0.79 | 110.48 | 176 | inactive | inactive | inactive
4 | COCCOc1nc(N)c2nc(NCCCO)n(Cc3ccccc3)c2n1 | 3.2 | 113.18 | 206 | inactive | inactive | inactive
5 | COCCOc1nc(N)c2nc(NCCO)n(Cc3ccccc3)c2n1 | 5.33 | 99.21 | 168 | inactive | inactive | inactive
6 | CCNc1nc2c(N)nc(OCCOC)nc2n1Cc1ccccc1 | 4.42 | 80.3 | 141 | inactive | inactive | inactive
7 | COCCOc1nc(N)c2nc(N(CCO)CCO)n(Cc3ccccc3)c2n1 | – | 0.82 | – | – | – | –
8 | COCCOc1nc(N)c2nc(NCCc3ccccc3)n(Cc3ccccc3)c2n1 | – | 1.33 | – | – | – | –
9 | CCCCNc1nc2c(N)nc(OCCOC)nc2n1Cc1ccccc1 | – | 0.73 | – | – | – | –
10 | CCCNc1nc2c(N)nc(OCCOC)nc2n1Cc1ccccc1 | – | 8.8 | – | – | – | –
11 | COCCOc1nc(N)c2nc(N3CCOCC3)n(Cc3ccccc3)c2n1 | – | 0.41 | – | – | – | –
12 | COCCOc1nc(N)c2nc(N)n(Cc3ccccc3)c2n1 | > 10 | – | 132 | – | – | –
13 | CCOC(=O)Nc1nc2c(N)nc(OCCOC)nc2n1Cc1ccccc1 | – | 1.03 | – | – | – | –
